Most compounds without a hit are left out; they make up all but 1.9% or so of the library.
PglD DTNB: PglD (C. jejuni) enzyme inhibition | purified PglD enzyme, DTNB colorimetric CoA detection | inhibition, % at 12.5 µM | 360,000 compounds, 0.098% hits | AID 602405; in the data active means inhibition above about 16%, passing the limit was not always enough; inconclusive means no clear call, values can overlap the other calls
Env fusion inh: inhibitors of HIV Env-mediated cell fusion; HeLa-JRFL Env/CEM21 cell fusion, luciferase; inhibition, % at 12.3 µM; 360,000 compounds, 1.1% hits;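 active means mean replicate inhibition score of at least 50 and every replicate individually at or above 50; inconclusive means only one of the two criteria met; inactive means mean below 50 and not all replicates reaching 50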;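 further: 0% = plate neutral controls and 100% = maraviroc near 300 nM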
SR-BI DiI-HDL act: activators of SR-BI mediated HDL lipid uptake; CHO ldlA[mSR-BI] cells, DiI-HDL uptake fluorescence, 3 h; 100 = double the neutral-control signal; activation, % at 12.5 µM; 320,000 compounds, 0.096% hits; AID 504775;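 active means mean replicate activation of at least 60% and every replicate at or above 60%; inconclusive means mean or all-replicate condition met, but not both; inactive means mean below 60% and not all replicates reaching 60%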;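 further: 0% = median plate neutral-control signal and 100% = twice that signal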
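Test system: SR-BI-overexpressing, LDLR-lacking CHO cells. Measured by: DiI fluorescence, bottom read. Medium: Ham's F12 with 0.5% BSA, HEPES 25 mM, pH 7.4. Timing: 3 h uptake period with compound, 37 °C.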
Glyco luc inh: blocks N-linked glycosylation in D54 reporter cells; D54 ERlucT glycosylation luciferase reporter, 24 h; percent of 100 nM tunicamycin response; reporter increase, % at 12.5 µM; 360,000 compounds, 0.23% hits;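 active means mean luciferase reporter signal, scaled so untreated is 0 and the glycosylation-blocking control 100, at or above a set limit in every replicate; inconclusive means mean reaches the limit but not every replicate does; inactive means mean below the limit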;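 further: luciferase carries N-glycosylation sites so blocking glycosylation raises the light; 0% = median of neutral control wells and 100% = median of 100 nM tunicamycin wells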
SR-BI HDL uptake: blocks mouse SR-BI lipid uptake from DiI-HDL | AID 488896 | inhibition, % at 12.5 µM | 320,000 compounds, 0.96% hits | ldlA[mSR-BI] CHO cells, DiI-HDL uptake fluorescence, 3 h;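 active means mean replicate inhibition of at least 70% and a set share of replicates each scoring 70 or more; inconclusive means meets just one of the two criteria; inactive means fails both criteria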;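 further: 0% = median of neutral control wells and 100% = median of positive control wells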
Target sequence (Q61009 whole entry, looked up): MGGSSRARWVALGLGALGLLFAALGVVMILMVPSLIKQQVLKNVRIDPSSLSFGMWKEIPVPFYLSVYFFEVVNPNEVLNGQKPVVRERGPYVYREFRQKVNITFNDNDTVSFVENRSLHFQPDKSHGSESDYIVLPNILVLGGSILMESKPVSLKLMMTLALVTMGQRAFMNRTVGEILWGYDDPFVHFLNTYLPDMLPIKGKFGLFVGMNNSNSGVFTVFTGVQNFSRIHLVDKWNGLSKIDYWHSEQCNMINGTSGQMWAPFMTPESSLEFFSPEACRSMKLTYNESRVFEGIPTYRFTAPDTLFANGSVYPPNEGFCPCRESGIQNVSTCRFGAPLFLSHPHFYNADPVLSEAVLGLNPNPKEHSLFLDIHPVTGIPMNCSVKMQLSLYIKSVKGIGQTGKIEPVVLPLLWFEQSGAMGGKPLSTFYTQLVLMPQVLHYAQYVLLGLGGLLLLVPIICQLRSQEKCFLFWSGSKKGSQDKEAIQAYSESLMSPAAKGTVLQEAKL
Rtt109 HAT inh: C. albicans Rtt109 histone acetyltransferase inhibition. purified Rtt109/Vps75, ThioGlo CoA-SH fluorescence, 4 h. Q5AAJ8. 330,000 compounds, 0.16% hits. inhibition, % at 34.9 µM;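 active means inhibition of at least 50% in every replicate; inconclusive means best replicate reaches 50% inhibition but some replicates fall short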
The depositor's hits bear a star; i = inactive; u = inconclusive; x = no result given; [ ] = remark or other dose.

SMILES	PglD DTNB	Env fusion inh	SR-BI DiI-HDL act	Glyco luc inh	SR-BI HDL uptake	Rtt109 HAT inh
CC(C)(C)SC(=O)CC1NS(=O)(=O)OCC1NC(=O)OCC(Cl)(Cl)Cl (centres undefined)	1	63*	28	-1	-28	-2
COc1cc(-c2nnc(SCC3(c4ccc(Br)cc4)OCCO3)o2)cc(OC)c1OC	2	x	-46	49*	46	1
C[C@H](CO)N1C[C@H](C)[C@H](CN(C)C(=O)C2CCCCC2)OCc2cn(nn2)CCCC1=O	0	9[16.7 µM]	x	x	x	x
CC(C)CN(C(=O)COC(=O)c1ccccc1NCc1ccco1)c1c(N)n(Cc2ccccc2)c(=O)[nH]c1=O	3	x	-27	-1	27	5
Cc1nn(C)cc1NC(=O)c1cc2nc(-c3ccco3)cc(C(F)(F)F)n2n1	-1	-3	-40	1	40	-1
C#CCOc1nc(C)cc(C)c1S(=O)(=O)c1ccccc1C	x	4	-2	0	2	3
COCCCNC(=O)Cn1c(=O)n(Cc2ccc(C(=O)NCCc3ccc(OC)c(OC)c3)cc2)c(=O)c2ccccc21	7	3	-88	-1	88*	1
COc1cc(NC(=O)c2ccccc2Cl)ccc1NC(=O)c1ccco1	-1	-216	-81	-2	81*	11
COc1ccc(S(=O)(=O)N(C)C[C@H]2Oc3ccc(NC(=O)Nc4ccc(C(F)(F)F)cc4)cc3C(=O)N([C@H](C)CO)C[C@H]2C)cc1	-2	3[16.7 µM]	x	x	x	x
O=C(C[C@@H]1C=C[C@H](NC(=O)NC2CCCCC2)[C@@H](CO)O1)NCc1ccccc1	1	-18[16.7 µM]	x	x	x	x
COc1ccc(NC(=O)Nc2ccc3c(c2)C(=O)N([C@H](C)CO)C[C@@H](C)[C@@H](CN(C)S(=O)(=O)c2ccccc2)OCCCC[C@H](C)O3)cc1	0	-5[16.7 µM]	x	x	x	x
COc1ccc(S(=O)(=O)Nc2ccc3c(c2)CC(=O)N([C@H](C)CO)C[C@H](C)[C@@H](CN(C)S(=O)(=O)c2ccc(F)cc2)O3)cc1	1	25[16.7 µM]	x	x	x	x
O=c1ccc2c([nH]1)CCCCCCCCCC2	-5	56*	-1	-1	1	7
O=C1COc2ccc(C(=O)COC(=O)c3ccco3)cc2N1	x	-12	x	0	x	-5
COc1ccc(NC(=O)Nc2ccc3c(c2)[C@@H]2C[C@H](CC(=O)NCc4ccccc4F)O[C@@H](CO)[C@@H]2O3)cc1	-1	-2[16.7 µM]	x	x	x	x
COc1cc(F)c(C2=CC(=O)C[C@H](c3ccc4c(c3)OCO4)C2)cc1F	-1	-27	15	-1	-15	-1
C[C@]12CC[C@@H]3c4cc(O)c(O)cc4CC[C@H]3[C@@H]1CC[C@@H]2O	-2	-1	4	3	-4	123*
COC(=O)Cc1nnn2c1[C@@H](C)[C@@H](c1ccccc1Br)O[C@@H](C)C2	x	59*	x	x	x	x
Cc1ccc(C(=O)NC(=C(Cl)Cl)S(=O)(=O)c2ccc(Cl)cc2)cc1	x	-10	6	54*	-6	6
O=C1/C(=C\c2ccc(O)c(O)c2)SC(=S)N1Cc1ccccc1	-8	-6	-83	0	83*	2
O=C(O)c1ccccc1OC(C(=O)Nc1cc(Cl)cc(Cl)c1)c1ccccc1 (centres undefined)	1	-1	x	29*	x	-3
O=C(CCCOc1ccc(Cl)cc1Cl)N/N=C/c1cccc([N+](=O)[O-])c1	x	26	330*	0	-330	5
CN(C(=O)COC(=O)c1cc(S(=O)(=O)N2CCCCC2)ccc1Cl)c1ccccc1	5	24	-72	-3	72*	0
CC/C(=N/NC(=O)c1ccc2c(c1)OCO2)c1ccccc1O	-3	4	-100	-9	100*	-21
C=C(C)CSc1nc2c(c(=O)[nH]c(=O)n2C)n1Cc1ccccc1	5	-1	-3	-3	3	-3
SMILES	PglD DTNB	Env fusion inh	SR-BI DiI-HDL act	Glyco luc inh	SR-BI HDL uptake	Rtt109 HAT inh
CCOC(=O)C1CCN(c2c(N3CCN(c4ccccc4OC)CC3)c(=O)c2=O)CC1	1	4	x	0	x	-7
COc1ccc(-c2coc3c(C(=O)NCc4ccc(C(F)(F)F)cc4)cccc23)c(C)c1	7	67*	x	-4	x	x
CC(C)c1cn(CC[C@H]2CC[C@@H](NS(=O)(=O)c3ccccc3)[C@@H](CO)O2)nn1	0	-17[16.7 µM]	x	x	x	x
CC[n+]1c(/C=C2\Sc3ccccc3N2C)ccc2cccc(C)c21	1	77*	-76	-15	76*	21
CCCNC(=O)N[C@@H]1CC[C@H](CCn2cc(C3CCCC3)nn2)O[C@@H]1CO	0	15[16.7 µM]	x	x	x	x
COc1ccc(S(=O)(=O)N2CCOCC2)cc1N=Nc1sc(N)nc1-c1ccccc1	x	19	-81	-2	81*	2
O=C(c1ccc(Cl)c([N+](=O)[O-])c1)N1CCN(c2ccccn2)CC1	x	6	-11	1	11	0
Cc1noc(C)c1NC(=O)N(C)C[C@H]1Oc2ccc(NS(=O)(=O)c3c(C)noc3C)cc2C(=O)N([C@@H](C)CO)C[C@H]1C	x	-5[16.7 µM]	x	x	x	x
C[C@H]1CN([C@@H](C)CO)C(=O)Cc2cc(NC(=O)CCCCCC(=O)Nc3ccccc3N)ccc2O[C@H]1CN(C)S(=O)(=O)c1ccc(Cl)cc1	x	13[16.7 µM]	x	x	x	x
O=C(Cc1ccccn1)NCC[C@H]1CC[C@H](NC(=O)Nc2ccccc2)[C@@H](CO)O1	1	5[16.7 µM]	x	x	x	x
CCC1CN(C(=O)NCc2ccc(C)cc2)c2cc(C)ccc2O1 (centres undefined)	1	5	-78	-2	78*	-15
Cc1ccc(Cn2nnnc2CN2CCC(c3nc4ccc(Cl)cc4[nH]3)CC2)cc1	-3	75*	-12	-1	12	-1
CCCOc1ccccc1NC(=O)c1c(-c2ccccc2)noc1C	-3	65*	-46	-4	46	-5
COc1cccc(-c2noc(C3CCCN(S(=O)(=O)c4cccc(Cl)c4C)C3)n2)c1 (centres undefined)	-8	112*	13	1	-13	-12

From PubChem
